According to ChEMBL document CHEMBL3228013 (J Med Chem, 1979):
The source made the active and inactive calls. No cut-off for these calls is given here.

Key:
[1] = Half life of the compound in 1:4 D2O:[…] containing at 1 x 10^-3 M NaOD at 5 x 10^-2 M by UV-spectroscopy; type: physicochemical; conditions: 1:4 D2O:Me2SO-d2 with NaOD
L1210 = test: Antitumor activity against mouse L1210 cells allografted in mouse at 500 mg/kg, ip began on day 1 halved compound dose ended at […], ip measured on day 30; type: functional, organism-based
Summary of the method: (§1)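 Female or male mice bearing L1210 lymphoid leukemia were tested under the NCI standard protocol. Dosing was ip, day 1 only, in aqueous Tween-80, at halved doses starting at 500 mg/kg and generally ending at 62.5 mg/kg. Mean survival time was assessed on day 30, and T/C ≥125% was taken as active.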

Mus musculus = test: Toxicity in mouse allografted with mouse L1210 cells at 500 mg/kg, ip; type: organism-based; parameters: dose 500 mg/kg, route intraperitoneal; conditions: in vivo; summary of the method: as §1
KB = test: Cytotoxicity against human KB cells; type: functional, cell-based
[2] = Half life of the compound in 1:1 H2O:ethylalcohol containing 2.08 x 10^-3 M NaOH at 8.3 x 10^-5 M by UV-spectroscopy; type: physicochemical; conditions: 1:1 water:ethanol with NaOH
[3] = Half life of the compound in 1:1 H2O:ethylalcohol containing 3.33 x 10^-3 M NaOH at 8.3 x 10^-5 M by UV-spectroscopy; type: physicochemical; conditions: 1:1 water:ethanol with NaOH
[4] = Half life of the compound in 1:1 H2O:ethylalcohol containing 5 x 10^-3 M NaOH at 8.3 x 10^-5 M by UV-spectroscopy; type: physicochemical; conditions: 1:1 water:ethanol with NaOH
[5] = Half life of the compound in 1:1 H2O:ethylalcohol containing 6.66 x 10^-3 M NaOH at 8.3 x 10^-5 M by UV-spectroscopy; type: physicochemical; conditions: 1:1 water:ethanol with NaOH
[6] = Half life of the compound in 1:1 H2O:ethylalcohol containing 8.33 x 10^-3 M NaOH at 8.3 x 10^-5 M by UV-spectroscopy; type: physicochemical; conditions: 1:1 water:ethanol with NaOH
[7] = Drug metabolism assessed as wheat germ orthophosphoric monoester phosphohydrolase-mediated hydrolysis at 1.5 mM by UV spectroscopy; type: ADME; conditions: triticum aestivum, 1500 µM
Summary of the method: (§2)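 Wheat germ orthophosphoric monoester phosphohydrolase (2.1 units/mg toward 2-carboxyphenyl phosphate) was used. Compound at 1.5 mM was incubated in 0.15 M NaOAc pH 5.0 with glycerin at about 25–26 °C for 2 h, against a reference cell without enzyme, with UV monitoring at 290 nm. 2-Carboxyphenyl phosphate was then added to check remaining enzyme activity.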

[8] = Inhibition of wheat germ orthophosphoric monoester phosphohydrolase using 2-carboxyphenyl phosphate as substrate at 1.5 mM after 2 hrs by UV spectroscopy; conditions: triticum aestivum, 1500 µM; summary of the method: as §2
[9] = Toxicity in ip dosed mouse allografted with mouse L1210 cells; type: organism-based; conditions: in vivo; summary of the method: as §1

Row | SMILES | half-life at 50000 µM [1] | Activity (L1210) | Activity (Mus musculus) | Activity (KB) | half-life at 83 µM [2] | half-life at 83 µM [3] | half-life at 83 µM [4] | half-life at 83 µM [5] | half-life at 83 µM [6] | Stability [7] | inhibition (INH) [8] | MTD [9]
1 | Cc1ccc(NP(=O)(Oc2c(F)c(F)c(F)c(F)c2F)N(CCCl)CCCl)cc1 (configuration not stated) | 6.53 min | inactive | Non-toxic | inactive | – | – | – | – | – | – | – | –
2 | O=P(Nc1ccccc1)(Oc1c(F)c(F)c(F)c(F)c1F)N(CCCl)CCCl (configuration not stated) | 5.3 min | inactive | Non-toxic | inactive | – | – | – | – | – | – | – | –
3 | CCOc1ccc(NP(=O)(Oc2c(F)c(F)c(F)c(F)c2F)N(CCCl)CCCl)cc1 (configuration not stated) | 8.17 min | inactive | Non-toxic | inactive | – | – | – | – | – | – | – | –
4 | NP(=O)(Oc1c(F)c(F)c(F)c(F)c1F)N(CCCl)CCCl (configuration not stated) | – | inactive | – | inactive | 2 min | 1.33 min | 0.867 min | 0.717 min | 0.6 min | Stable | Not Active | 31.2 mg/kg
